Data on 3 compounds can be found in ChEMBL document CHEMBL4017460, “A Tobramycin Vector Enhances Synergy and Efficacy of Efflux Pump Inhibitors against Multidrug-Resistant Gram-Negative Bacteria” (J Med Chem, 2017).

SMILES strings stand for the structures. The source made the active and inactive calls. The calls are words filed in the database; no cut-off is given here. Where only a bound is given, the exact number is not on record here.

Series [1] deals with Pseudomonas aeruginosa. The series is described as follows: Inhibition of RND efflux pump in colistin-resistant Pseudomonas aeruginosa isolate 91433 assessed as potentiation of minocycline-induced antibacterial activity by measuring minocycline MIC at 0.25 times antibacterial MIC after 18 to 24 hrs by microbroth dilution assay (reference value: 32 ug/ml). Put shortly: (§1)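 Checkerboard broth microdilution: antibiotic 2-fold diluted along one axis, adjuvant 2-fold diluted along the other. Overnight culture standardized to 0.5 McFarland in saline, diluted 1:50 in MHB, added to wells, 37 °C for 18 h. MIC is the lowest concentration with no growth. FIC = MIC in combination / MIC alone; FICI = sum of the two FICs; FICI ≤0.5 is synergy.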
For orientation: In broth dilution the organism is exposed to a series of concentrations in liquid medium.

Series [2] is described as follows: Toxicity in Galleria mellonella assessed as death at 100 mg/kg after 24 hrs relative to control. Format: organism-based. The conditions noted are these: in vivo, read-out: Activity.
For series [3], the system named is Pseudomonas aeruginosa PAO1. In words: Inhibition of RND efflux pump in Pseudomonas aeruginosa PAO1 assessed as potentiation of minocycline-induced antibacterial activity by measuring fold reduction in minocycline MIC at 8 ug/ml after 18 to 24 hrs by microbroth dilution assay relative to minocycline alone. In a few lines: (§2)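 Absolute minocycline MIC taken from checkerboard broth dilution with a fixed 8 μg/mL adjuvant. Inoculum was a 0.5 McFarland saline suspension diluted 1:50 in MHB, incubated 37 °C for 18 h. MIC is the lowest concentration with no growth.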

Series [4] has as its system Pseudomonas aeruginosa PAO1. In words: Inhibition of RND efflux pump in Pseudomonas aeruginosa PAO1 assessed as potentiation of minocycline-induced bactericidal activity up to 1 time antibacterial MIC after 9 hrs by serial dilution assay.
The subject of series [5] is Pseudomonas aeruginosa. In words: Inhibition of RND efflux pump in Pseudomonas aeruginosa isolate P264-104354 assessed as potentiation of minocycline-induced antibacterial activity at 0.25 times antibacterial MIC after 18 to 24 hrs by checker board assay. Put shortly: (§3)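 Checkerboard in MHB: antibiotic 2-fold diluted along one axis, test agent 2-fold diluted along the other. Overnight culture standardized to 0.5 McFarland in saline, diluted 1:50 in MHB, added to wells, incubated 37 °C for 18 h. MIC is the lowest concentration with no growth. FIC = MIC in combination / MIC alone; FIC index = sum of both FICs.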

The nature of series [6]: Cytotoxicity against human JIMT1 cells assessed as reduction in cell viability after 24 hrs by MTS assay. Format: cell-based, JIMT-1.
Series [7] deals with Pseudomonas aeruginosa. The series is described as follows: Inhibition of RND efflux pump in colistin-resistant Pseudomonas aeruginosa isolate 91433 assessed as potentiation of minocycline-induced antibacterial activity by measuring fold reduction in minocycline MIC at 0.25 times antibacterial MIC after 18 to 24 hrs by microbroth dilution assay. In a few lines:
as §1

Series [8] relates to Pseudomonas aeruginosa. The series is described as follows: Inhibition of RND efflux pump in Pseudomonas aeruginosa isolate 101885 assessed as potentiation of minocycline-induced antibacterial activity by measuring minocycline MIC at 8 ug/ml after 18 to 24 hrs by microbroth dilution assay (reference value: 16 to 32 ug/ml). Put shortly: as §2
Series [9] concerns Pseudomonas aeruginosa PAO1. The series is described as follows: Inhibition of RND efflux pump in Pseudomonas aeruginosa PAO1 assessed as potentiation of minocycline-induced antibacterial activity by measuring ratio of minocycline MIC after 25 serial passages to minocycline MIC at sub-MIC after 18 to 24 hrs by microbroth dilution assay.
Series [10] can be described thus: Cytotoxicity against human DU145 cells assessed as reduction in cell viability after 24 hrs by MTS assay. Type of series: cell-based, DU-145.
For series [11], the system named is Pseudomonas aeruginosa. In words: Inhibition of RND efflux pump in colistin-resistant Pseudomonas aeruginosa isolate 91433 assessed as potentiation of minocycline-induced antibacterial activity at 0.25 times antibacterial MIC after 18 to 24 hrs by checker board assay. In a few lines: as §1
In series [12] the test system is Pseudomonas aeruginosa. In words: Inhibition of RND efflux pump in Pseudomonas aeruginosa isolate […] assessed as potentiation of minocycline-induced antibacterial activity by measuring minocycline MIC at 0.25 times antibacterial MIC after 18 to 24 hrs by microbroth dilution assay (reference value: 64 ug/ml). The settings on record: isolate P262-104354. Put shortly:
as §1

Series [13] has as its system Pseudomonas aeruginosa. The series is described as follows: Inhibition of RND efflux pump in colistin-resistant Pseudomonas aeruginosa isolate 91433 assessed as potentiation of minocycline-induced antibacterial activity by measuring minocycline MIC at 8 ug/ml after 18 to 24 hrs by microbroth dilution assay (reference value: 32 ug/ml). Put shortly: as §1
For series [14], the system named is Galleria mellonella. In words: Toxicity in Galleria mellonella assessed as death at 200 mg/kg up to 96 hrs. Format: organism-based. The settings on record: in vivo.
Series [15] relates to Pseudomonas aeruginosa. The series is described as follows: Inhibition of RND efflux pump in Pseudomonas aeruginosa isolate […] assessed as potentiation of minocycline-induced antibacterial activity by measuring minocycline MIC at 8 ug/ml after 18 to 24 hrs by microbroth dilution assay (reference value: 64 ug/ml). The conditions noted are these: isolate P262-104354. Put shortly:
as §2

Series [16] concerns Pseudomonas aeruginosa. The series is described as follows: Inhibition of RND efflux pump in colistin-resistant Pseudomonas aeruginosa isolate 91433 assessed as potentiation of minocycline-induced antibacterial activity by measuring fold reduction in minocycline MIC at 8 ug/ml after 18 to 24 hrs by microbroth dilution assay. Put shortly: as §1
Series [17] is described as follows: Hemolytic activity against ovine erythrocytes at 1000 ug/ml after 30 mins relative to control. Type of series: ADME, cell-based, Ovis aries, Erythrocyte. The settings on record: sheep, read-out: Activity.
In series [18] the test system is Pseudomonas aeruginosa. The series is described as follows: Inhibition of RND efflux pump in Pseudomonas aeruginosa isolate P264-104354 assessed as potentiation of minocycline-induced antibacterial activity at 8 ug/ml after 18 to 24 hrs by checker board assay. In a few lines:
as §3

Series [19] deals with Pseudomonas aeruginosa PAO1. The series is described as follows: Inhibition of RND efflux pump in Pseudomonas aeruginosa PAO1 assessed as potentiation of minocycline-induced bactericidal activity at 0.5 times antibacterial MIC up to 24 hrs by serial dilution assay.
Series [20] concerns Pseudomonas aeruginosa. In words: Antibacterial activity against XDR Pseudomonas aeruginosa isolate P262-101856 infected in Galleria mellonella assessed as protection against bacterial infection by measuring larval death at 75 mg/kg up to 24 hrs relative to control. Type of series: functional. Put shortly: (§4)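 G. mellonella larvae infected with 1.0 × 10^5/mL CFU of XDR P. aeruginosa 101856. A single-dose injection of agent, alone or with minocycline, given 2 h post-infection. Survival scored up to 24 h. 15 larvae per experiment from different batches, two experiments per dosage (n = 30). Significance 0 vs 24 h at P ≤ 0.05.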

The test system of series [21] is Pseudomonas aeruginosa. In words: Inhibition of RND efflux pump in colistin-resistant Pseudomonas aeruginosa isolate 91433 assessed as potentiation of minocycline-induced antibacterial activity at 8 ug/ml after 18 to 24 hrs by checker board assay. Put shortly: as §1
Series [22] concerns Pseudomonas aeruginosa. The series is described as follows: Inhibition of RND efflux pump in XDR Pseudomonas aeruginosa isolate P262-101856 infected in Galleria mellonella assessed as potentiation of minocycline-induced antibacterial activity by measuring larval survival rate at 75 mg/kg co-treated with 75 mg/kg minocycline measured after 24 hrs relative to control. Type of series: organism-based. Put shortly: as §4

In series [23] the test system is Pseudomonas aeruginosa. The series is described as follows: Inhibition of RND efflux pump in XDR Pseudomonas aeruginosa isolate P262-101856 infected in Galleria mellonella assessed as potentiation of minocycline-induced antibacterial activity by measuring larval survival rate at 37.5 mg/kg co-treated with 37.5 mg/kg minocycline measured after 24 hrs relative to control. Type of series: organism-based. Put shortly: as §4

As usually defined, the CC50 is the concentration that lowers cell viability or growth by half. On to `NC[C@H]1C[C@H](C(=O)N[C@H](CCc2ccccc2)C(=O)Nc2ccc3ccccc3c2)N(CCCCCCCCCCCCO[C@@H]2[C@@H](O[C@H]3O[C@H](CO)[C@@H](O)[C@H](N)[C@H]3O)[C@H](N)C[C@H](N)[C@H]2O[C@H]2O[C@H](CN)[C@@H](O)C[C@H]2N)C1`, for which the MIC in series [1] was 0.25 µg/mL; in [8], < 0.125 µg/mL; in series [12] it was < 0.5 µg/mL. In addition, the mortality at 24 h in series [2] was 100%. The fold change (FC) is 64 in [3] and 8 to 256 in [7]. Moreover, in series [4], the inhibition entry is “Active”. In addition, the fractional inhibitory concentration index (FICI) in series [5] was 0.25; in series [11], 0.16. Further, the CC50 at 24 h in series [6] and in [10] was > 30 µM each time. Besides, the Ratio in [9] stood at 2.

`Cl.Cl.Cl.Cl.Cl.Cl.NC[C@H]1O[C@H](O[C@H]2[C@H](OCCCCCCCCCCCCN3CC[C@@H](c4ccc(F)cc4)[C@H](COc4ccc5c(c4)OCO5)C3)[C@@H](O[C@H]3O[C@H](CO)[C@@H](O)[C@H](N)[C@H]3O)[C@H](N)C[C@@H]2N)[C@H](N)C[C@@H]1O`: the MIC in series [13] was 0.25 µg/mL; in series [15], < 0.5 µg/mL; in [8] it was 1 µg/mL. Besides, the figures for the Activity result in series [14] and in [20] were “Non-Toxic” and 100%, respectively. Further, the fold change (FC) in [16] lay in the range of 8 to 256. The hemolysis at 0.5 h, 1000 ug/ml in series [17] is ≤ 5%. The fractional inhibitory concentration index (FICI) in series [18] was 0.06; in series [21] it was 0.19. The inhibition entry in series [19] is “Active”. Besides, the Ratio in series [9] is 2. In series [22], the Survival amounted to 56%.

As for `Cl.Cl.Cl.Cl.Cl.Cl.Cl.NC[C@H]1O[C@H](O[C@H]2[C@H](OCCCCCCCCCCCCN3CCN(Cc4cccc5ccccc45)CC3)[C@@H](O[C@H]3O[C@H](CO)[C@@H](O)[C@H](N)[C@H]3O)[C@H](N)C[C@@H]2N)[C@H](N)C[C@@H]1O`, the MIC in series [13] was 0.25 µg/mL; in [15] it was < 0.5 µg/mL; in series [8] it was 0.5 µg/mL. The results for the Activity entry in [14] and in series [20] were “Non-Toxic” and 100%, respectively. Also, the fold change (FC) in series [16] was 8 to 256; in series [3], 16. Moreover, the hemolysis at 0.5 h, 1000 ug/ml in series [17] is ≤ 5%. Also, the figures for the fractional inhibitory concentration index (FICI) in series [18] and in [21] were 0.03 and 0.13, respectively. Further, the inhibition entry in series [19] was “Active”. Besides, the Survival in series [23] turned out to be 10%; in series [22], 77%.
